Reference: ChEMBL document CHEMBL3259614, “Design, synthesis, and structure-activity relationship studies of novel fused heterocycles-linked triazoles with good activity and water solubility” (J Med Chem, 2014)
Converted amounts (≈) assume the structure as drawn.

How the values were obtained:
Format in all cases: functional
Candida albicans [1] = assay: Antimicrobial activity against Candida albicans SC5314 after 24 hrs by serial dilution method; settings: SC5314, 24 h
In short: (§1)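 Broth serial dilution MIC in 96-well plates following NCCLS/CLSI methods. Compounds were dissolved in DMSO and serially diluted in growth medium, with incubation at 35 °C. […] C. parapsilosis 22019 served as the quality-control strain in each assay.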

Candida albicans [2] = assay: Antimicrobial activity against Candida albicans Y0109 after 24 hrs by serial dilution method; settings: Y0109, 24 h; in short: as §1
Nakaseomyces glabratus = assay: Antimicrobial activity against Candida glabrata 537 after 24 hrs by serial dilution method; settings: Nakaseomyces glabratus, 537, 24 h; in short: as §1
Cryptococcus neoformans = assay: Antimicrobial activity against Cryptococcus neoformans 32609 after 72 hrs by serial dilution method; settings: Cryptococcus neoformans, 32609, 72 h; in short: as §1
Candida parapsilosis = assay: Antimicrobial activity against Candida parapsilosis 22019 after 24 hrs by serial dilution method; settings: Lodderomyces parapsilosis, 22019, 24 h; in short: as §1
Aspergillus fumigatus = assay: Antimicrobial activity against Aspergillus fumigatus 7544 after 48 hrs by serial dilution method; settings: Aspergillus fumigatus, 7544, 48 h; in short: as §1

## C[C@@H](N1CCn2nncc2C1)[C@](O)(Cn1cncn1)c1ccc(F)cc1F
Candida albicans [1]
  MIC: 0.0625 µg/mL (≈ 0.166 µM)
Candida albicans [2]
  MIC: 0.125 µg/mL (≈ 0.333 µM)
Nakaseomyces glabratus
  MIC: 0.5 µg/mL (≈ 1.33 µM)
Cryptococcus neoformans
  MIC: 0.25 µg/mL (≈ 0.666 µM)
Candida parapsilosis
  MIC: 0.25 µg/mL (≈ 0.666 µM)
Aspergillus fumigatus
  MIC: 16 µg/mL (≈ 42.6 µM)

## C[C@@H](N1CCn2nnc(Cl)c2C1)[C@](O)(Cn1cncn1)c1ccc(F)cc1F
Candida albicans [1]
  MIC: ≤ 0.0312 µg/mL
Candida albicans [2]
  MIC: 0.0625 µg/mL (≈ 0.153 µM)
Nakaseomyces glabratus
  MIC: 0.25 µg/mL (≈ 0.61 µM)
Cryptococcus neoformans
  MIC: ≤ 0.0625 µg/mL
Candida parapsilosis
  MIC: 0.125 µg/mL (≈ 0.305 µM)
Aspergillus fumigatus
  MIC: 8 µg/mL (≈ 19.5 µM)

## Cc1nnn2c1CN([C@H](C)[C@](O)(Cn1cncn1)c1ccc(F)cc1F)CC2
Candida albicans [1]
  MIC: 0.25 µg/mL (≈ 0.642 µM)
Candida albicans [2]
  MIC: 0.5 µg/mL (≈ 1.28 µM)
Nakaseomyces glabratus
  MIC: 0.5 µg/mL (≈ 1.28 µM)
Cryptococcus neoformans
  MIC: 4 µg/mL (≈ 10.3 µM)
Candida parapsilosis
  MIC: 0.5 µg/mL (≈ 1.28 µM)
Aspergillus fumigatus
  MIC: 16 µg/mL (≈ 41.1 µM)

## C[C@@H](N1CCn2nnc(C(=O)N(C)C)c2C1)[C@](O)(Cn1cncn1)c1ccc(F)cc1F
Candida albicans [1]
  MIC: 0.5 µg/mL (≈ 1.12 µM)
Candida albicans [2]
  MIC: 1 µg/mL (≈ 2.24 µM)
Nakaseomyces glabratus
  MIC: 8 µg/mL (≈ 17.9 µM)
Cryptococcus neoformans
  MIC: 16 µg/mL (≈ 35.8 µM)
Candida parapsilosis
  MIC: 1 µg/mL (≈ 2.24 µM)
Aspergillus fumigatus
  MIC: > 16 µg/mL

## C[C@@H](N1CCn2nnc(-c3ccccc3)c2C1)[C@](O)(Cn1cncn1)c1ccc(F)cc1F
Candida albicans [1]
  MIC: 1 µg/mL (≈ 2.21 µM)
Candida albicans [2]
  MIC: 2 µg/mL (≈ 4.43 µM)
Nakaseomyces glabratus
  MIC: 8 µg/mL (≈ 17.7 µM)
Cryptococcus neoformans
  MIC: 8 µg/mL (≈ 17.7 µM)
Candida parapsilosis
  MIC: 4 µg/mL (≈ 8.86 µM)
Aspergillus fumigatus
  MIC: > 16 µg/mL

## C[C@@H](N1CCn2nnc(-c3cccnc3)c2C1)[C@](O)(Cn1cncn1)c1ccc(F)cc1F
Candida albicans [1]
  MIC: 2 µg/mL (≈ 4.42 µM)
Candida albicans [2]
  MIC: 4 µg/mL (≈ 8.84 µM)
Nakaseomyces glabratus
  MIC: 8 µg/mL (≈ 17.7 µM)
Cryptococcus neoformans
  MIC: 4 µg/mL (≈ 8.84 µM)
Candida parapsilosis
  MIC: 8 µg/mL (≈ 17.7 µM)
Aspergillus fumigatus
  MIC: 8 µg/mL (≈ 17.7 µM)

## C[C@@H](N1CCn2nnc(-c3ccncc3)c2C1)[C@](O)(Cn1cncn1)c1ccc(F)cc1F
Candida albicans [1]
  MIC: 1 µg/mL (≈ 2.21 µM)
Candida albicans [2]
  MIC: 4 µg/mL (≈ 8.84 µM)
Nakaseomyces glabratus
  MIC: 8 µg/mL (≈ 17.7 µM)
Cryptococcus neoformans
  MIC: 16 µg/mL (≈ 35.4 µM)
Candida parapsilosis
  MIC: 4 µg/mL (≈ 8.84 µM)
Aspergillus fumigatus
  MIC: > 16 µg/mL

## C[C@@H](N1CCn2nnc(-c3cncnc3)c2C1)[C@](O)(Cn1cncn1)c1ccc(F)cc1F
Candida albicans [1]
  MIC: 1 µg/mL (≈ 2.21 µM)
Candida albicans [2]
  MIC: 2 µg/mL (≈ 4.41 µM)
Nakaseomyces glabratus
  MIC: 8 µg/mL (≈ 17.6 µM)
Cryptococcus neoformans
  MIC: 8 µg/mL (≈ 17.6 µM)
Candida parapsilosis
  MIC: 8 µg/mL (≈ 17.6 µM)
Aspergillus fumigatus
  MIC: > 16 µg/mL

## C[C@@H](N1CCn2nnc(-c3ccc(C#N)nc3)c2C1)[C@](O)(Cn1cncn1)c1ccc(F)cc1F
Candida albicans [1]
  MIC: 2 µg/mL (≈ 4.19 µM)
Candida albicans [2]
  MIC: 4 µg/mL (≈ 8.38 µM)
Nakaseomyces glabratus
  MIC: 4 µg/mL (≈ 8.38 µM)
Cryptococcus neoformans
  MIC: 16 µg/mL (≈ 33.5 µM)
Candida parapsilosis
  MIC: 4 µg/mL (≈ 8.38 µM)
Aspergillus fumigatus
  MIC: > 16 µg/mL

## C[C@@H](N1CCn2cc(C(F)(F)F)nc2C1)[C@](O)(Cn1cncn1)c1ccc(F)cc1F
Candida albicans [1]
  MIC: 0.25 µg/mL (≈ 0.565 µM)
Candida albicans [2]
  MIC: 0.25 µg/mL (≈ 0.565 µM)
Nakaseomyces glabratus
  MIC: 0.25 µg/mL (≈ 0.565 µM)
Cryptococcus neoformans
  MIC: 1 µg/mL (≈ 2.26 µM)
Candida parapsilosis
  MIC: 0.25 µg/mL (≈ 0.565 µM)
Aspergillus fumigatus
  MIC: > 64 µg/mL

## CCOC(=O)c1cn2c(n1)CN([C@H](C)[C@](O)(Cn1cncn1)c1ccc(F)cc1F)CC2
Candida albicans [1]
  MIC: 0.5 µg/mL (≈ 1.12 µM)
Candida albicans [2]
  MIC: 0.5 µg/mL (≈ 1.12 µM)
Nakaseomyces glabratus
  MIC: 1 µg/mL (≈ 2.24 µM)
Cryptococcus neoformans
  MIC: 2 µg/mL (≈ 4.48 µM)
Candida parapsilosis
  MIC: 0.5 µg/mL (≈ 1.12 µM)
Aspergillus fumigatus
  MIC: > 64 µg/mL

## C[C@@H](N1CCn2cc(C(C)(C)C)nc2C1)[C@](O)(Cn1cncn1)c1ccc(F)cc1F
Candida albicans [1]
  MIC: 0.25 µg/mL (≈ 0.581 µM)
Candida albicans [2]
  MIC: 0.125 µg/mL (≈ 0.29 µM)
Nakaseomyces glabratus
  MIC: 0.25 µg/mL (≈ 0.581 µM)
Cryptococcus neoformans
  MIC: 0.25 µg/mL (≈ 0.581 µM)
Candida parapsilosis
  MIC: 0.25 µg/mL (≈ 0.581 µM)
Aspergillus fumigatus
  MIC: > 64 µg/mL

## COc1ccc(-c2cn3c(n2)CN([C@H](C)[C@](O)(Cn2cncn2)c2ccc(F)cc2F)CC3)cc1
Candida albicans [1]
  MIC: 0.0625 µg/mL (≈ 0.13 µM)
Candida albicans [2]
  MIC: 0.0625 µg/mL (≈ 0.13 µM)
Nakaseomyces glabratus
  MIC: 0.125 µg/mL (≈ 0.26 µM)
Cryptococcus neoformans
  MIC: 0.125 µg/mL (≈ 0.26 µM)
Candida parapsilosis
  MIC: 0.125 µg/mL (≈ 0.26 µM)
Aspergillus fumigatus
  MIC: 32 µg/mL (≈ 66.6 µM)

## C[C@@H](N1CCn2cc(-c3ccc(F)cc3)nc2C1)[C@](O)(Cn1cncn1)c1ccc(F)cc1F
Candida albicans [1]
  MIC: 0.125 µg/mL (≈ 0.267 µM)
Candida albicans [2]
  MIC: 0.125 µg/mL (≈ 0.267 µM)
Nakaseomyces glabratus
  MIC: 0.125 µg/mL (≈ 0.267 µM)
Cryptococcus neoformans
  MIC: 0.125 µg/mL (≈ 0.267 µM)
Candida parapsilosis
  MIC: 0.125 µg/mL (≈ 0.267 µM)
Aspergillus fumigatus
  MIC: 32 µg/mL (≈ 68.3 µM)

## C[C@@H](N1CCn2cc(-c3ccc(C(F)(F)F)cc3)nc2C1)[C@](O)(Cn1cncn1)c1ccc(F)cc1F
Candida albicans [1]
  MIC: 0.125 µg/mL (≈ 0.241 µM)
Candida albicans [2]
  MIC: 0.25 µg/mL (≈ 0.482 µM)
Nakaseomyces glabratus
  MIC: 0.25 µg/mL (≈ 0.482 µM)
Cryptococcus neoformans
  MIC: 0.125 µg/mL (≈ 0.241 µM)
Candida parapsilosis
  MIC: 0.25 µg/mL (≈ 0.482 µM)
Aspergillus fumigatus
  MIC: 32 µg/mL (≈ 61.7 µM)

## C[C@@H](N1CCn2cc(-c3ccc(F)cc3F)nc2C1)[C@](O)(Cn1cncn1)c1ccc(F)cc1F
Candida albicans [1]
  MIC: 0.125 µg/mL (≈ 0.257 µM)
Candida albicans [2]
  MIC: 0.125 µg/mL (≈ 0.257 µM)
Nakaseomyces glabratus
  MIC: 0.125 µg/mL (≈ 0.257 µM)
Cryptococcus neoformans
  MIC: 0.125 µg/mL (≈ 0.257 µM)
Candida parapsilosis
  MIC: 0.125 µg/mL (≈ 0.257 µM)
Aspergillus fumigatus
  MIC: 32 µg/mL (≈ 65.8 µM)

## Cc1ccc(-c2cn3c(n2)CN([C@H](C)[C@](O)(Cn2cncn2)c2ccc(F)cc2F)CC3)cc1
Candida albicans [1]
  MIC: 0.0625 µg/mL (≈ 0.135 µM)
Candida albicans [2]
  MIC: 0.0625 µg/mL (≈ 0.135 µM)
Nakaseomyces glabratus
  MIC: 0.125 µg/mL (≈ 0.269 µM)
Cryptococcus neoformans
  MIC: 0.125 µg/mL (≈ 0.269 µM)
Candida parapsilosis
  MIC: 0.125 µg/mL (≈ 0.269 µM)
Aspergillus fumigatus
  MIC: 32 µg/mL (≈ 68.9 µM)

## COc1cccc(-c2cn3c(n2)CN([C@H](C)[C@](O)(Cn2cncn2)c2ccc(F)cc2F)CC3)c1
Candida albicans [1]
  MIC: 0.0625 µg/mL (≈ 0.13 µM)
Candida albicans [2]
  MIC: 0.0625 µg/mL (≈ 0.13 µM)
Nakaseomyces glabratus
  MIC: 0.125 µg/mL (≈ 0.26 µM)
Cryptococcus neoformans
  MIC: 0.0625 µg/mL (≈ 0.13 µM)
Candida parapsilosis
  MIC: 0.125 µg/mL (≈ 0.26 µM)
Aspergillus fumigatus
  MIC: 32 µg/mL (≈ 66.6 µM)

## C[C@@H](N1CCn2cc(-c3cccc(F)c3)nc2C1)[C@](O)(Cn1cncn1)c1ccc(F)cc1F
Candida albicans [1]
  MIC: 0.125 µg/mL (≈ 0.267 µM)
Candida albicans [2]
  MIC: 0.25 µg/mL (≈ 0.534 µM)
Nakaseomyces glabratus
  MIC: 0.25 µg/mL (≈ 0.534 µM)
Cryptococcus neoformans
  MIC: 0.25 µg/mL (≈ 0.534 µM)
Candida parapsilosis
  MIC: 0.125 µg/mL (≈ 0.267 µM)
Aspergillus fumigatus
  MIC: 64 µg/mL (≈ 137 µM)

## C[C@@H](N1CCn2cc(-c3cccc(C(F)(F)F)c3)nc2C1)[C@](O)(Cn1cncn1)c1ccc(F)cc1F
Candida albicans [1]
  MIC: 0.125 µg/mL (≈ 0.241 µM)
Candida albicans [2]
  MIC: 0.5 µg/mL (≈ 0.964 µM)
Nakaseomyces glabratus
  MIC: 0.25 µg/mL (≈ 0.482 µM)
Cryptococcus neoformans
  MIC: 0.25 µg/mL (≈ 0.482 µM)
Candida parapsilosis
  MIC: 0.125 µg/mL (≈ 0.241 µM)
Aspergillus fumigatus
  MIC: 64 µg/mL (≈ 123 µM)
